How the values were obtained:
3T3-L1 [1] = test: In vitro glucose transport activity in 3T3-LI adipocytes at 30 uM concentration.; type: functional, Mus musculus
Summary of the method: (§1)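 Differentiated 3T3-L1 adipocytes, no added insulin, treated in triplicate for 18 h with compound at 3, 10 or 30 µM. Glucose transport expressed as % (relative to untreated); values are means of triplicate runs, significance by one-tailed independent Student's t-test.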

3T3-L1 [2] = test: In vitro glucose transport activity in 3T3-LI adipocytes at 3 uM concentration.; type: functional, Mus musculus; summary of the method: as §1
3T3-L1 [3] = test: In vitro glucose transport activity in 3T3-LI adipocytes at 10 uM concentration.; type: functional, Mus musculus; summary of the method: as §1
Mus musculus [4] = test: Mean body weight measured in genetically altered obese diabetic mice(db/db) at 100 mg/kg at 24 hr postdose; type: functional
Summary of the method: (§2)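 Obese diabetic C57BL/KS-db/db mice, single dose at t = 0, n = 8 per group (n = 5 for parent compound). Body weight recorded per mouse at 0 and 24 h; food intake reported as g/mouse/day. Vehicle used as negative control, metformin as positive control.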

Mus musculus [5] = test: Food intake measured in genetically altered obese diabetic mice(db/db) at 100 mg/kg dose; type: functional; summary of the method: as §2
Mus musculus [6] = test: Change in plasma glucose levels measured in genetically altered obese diabetic mice(db/db) at 100 mg/kg at 3 hr postdose; type: functional
Mus musculus [7] = test: Change in plasma glucose levels measured in genetically altered obese diabetic mice(db/db) at 100 mg/kg at 24 hr postdose; type: functional
Mus musculus [8] = test: Mean body weight measured in genetically altered obese diabetic mice(db/db) at 100 mg/kg at 0 hr postdose; type: functional; summary of the method: as §2
Mus musculus [9] = test: Mean body weight measured in genetically altered obese diabetic mice(db/db) at 30 mg/kg at 0 hr postdose; type: functional; summary of the method: as §2
Mus musculus [10] = test: Change in plasma glucose levels measured in genetically altered obese diabetic mice(db/db) at 30 mg/kg at 3 hr postdose; type: functional
Mus musculus [11] = test: Food intake measured in genetically altered obese diabetic mice(db/db) at 30 mg/kg dose; type: functional; summary of the method: as §2
Mus musculus [12] = test: Mean body weight measured in genetically altered obese diabetic mice(db/db) at 30 mg/kg at 24 hr postdose; type: functional; summary of the method: as §2
Mus musculus [13] = test: Change in plasma glucose levels measured in genetically altered obese diabetic mice(db/db) at 30 mg/kg at 24 hr postdose; type: functional
Mus musculus [14] = test: Food intake measured in genetically altered obese diabetic mice(db/db) at 100 mg/kg dose; 2 animals died; type: functional
Mus musculus [15] = test: Food intake measured in genetically altered obese diabetic mice(db/db) at 100 mg/kg dose; 6 animals died; type: functional
Mus musculus [16] = test: Mean body weight measured in genetically altered obese diabetic mice(db/db) at 30 mg/kg at 24 h postdose; type: functional; summary of the method: as §2
Mus musculus [17] = test: Mean body weight measured in genetically altered obese diabetic mice(db/db) at 30 mg/kg at 0 h postdose; type: functional; summary of the method: as §2

| Compound | Glucose transport (3T3-L1 [1]) [%] | Glucose transport (3T3-L1 [2]) [%] | Glucose transport (3T3-L1 [3]) [%] | Mean body weight (Mus musculus [4]) [g mouse-1] | Food intake (Mus musculus [5]) [g mouse-1 day-1] | Change (Mus musculus [6]) [%] | Change (Mus musculus [7]) [%] | Mean body weight (Mus musculus [8]) [g mouse-1] | Mean body weight (Mus musculus [9]) [g mouse-1] | Change (Mus musculus [10]) [%] | Food intake (Mus musculus [11]) [g mouse-1 day-1] | Mean body weight (Mus musculus [12]) [g mouse-1] | Change (Mus musculus [13]) [%] | Food intake (Mus musculus [14]) [g mouse-1 day-1] | Food intake (Mus musculus [15]) [g mouse-1 day-1] | Mean body weight (Mus musculus [16]) [g mouse-1] | Mean body weight (Mus musculus [17]) [g mouse-1] |
| --- | --- | --- | --- | --- | --- | --- | --- | --- | --- | --- | --- | --- | --- | --- | --- | --- | --- |
| C[n+]1c2cccc(Cl)c2c(Cl)c2[nH]c3ccccc3c21.[Cl-] | 352 | 120 | 282 |  |  |  |  |  |  |  |  |  |  |  |  |  |  |
| C[n+]1c2ccccc2c(I)c2[nH]c3ccc(F)cc3c21.[Cl-] | 0.92 | 115 | 117 | 41.8 | 2.7 | -33.1 | -13.2 | 42.2 |  |  |  |  |  |  |  |  |  |
| COc1cccc2cc3[nH]c4ccccc4c3[n+](C)c12.[Cl-] | 543 | 237 | 486 | 37.1 | 2 | -8.3 | -58.3 | 38.4 |  |  |  |  |  |  |  |  |  |
| CC[n+]1c2ccccc2cc2[nH]c3ccccc3c21.[Cl-] | 404 | 197 | 228 | 43.3 |  | -23.2 | -26.5 | 44.6 | 41.7 | -7.7 | 5.1 | 41.2 | -4.1 | 1 |  |  |  |
| C[n+]1c2ccccc2c(Cl)c2oc3ccccc3c21.O=S(=O)([O-])C(F)(F)F | 107 | 119 | 114 | 41.1 | 4.9 | -17.9 | -20.8 | 40.6 |  |  |  |  |  |  |  |  |  |
| C[n+]1c2ccccc2c(Cl)c2[nH]c3ccccc3c21.[Cl-] | 0.33 | 107 | 101 |  |  |  |  |  |  |  |  |  |  |  |  |  |  |
| [Cl-].c1ccc(C[n+]2c3ccccc3cc3[nH]c4ccccc4c32)cc1 | 161 | 611 | 781 | 38.9 | 5.1 | -15 | -20 | 39.3 |  |  |  |  |  |  |  |  |  |
| C[n+]1c2ccccc2c(Sc2ccc(Cl)cc2)c2oc3ccccc3c21.O=S(=O)([O-])C(F)(F)F | 141 | 118 | 142 |  |  |  |  |  |  |  |  |  |  |  |  |  |  |
| C[n+]1c2ccc(F)cc2c(Cl)c2[nH]c3ccccc3c21.[Cl-] | 3.3 | 142 | 224 |  |  |  |  |  |  |  |  |  |  |  |  |  |  |
| CCCC[n+]1c2ccccc2cc2[nH]c3ccccc3c21.[Cl-] | 490 | 561 | 868 | 45.8 |  | -33.8 | -2.2 | 45.8 |  | 4 | 6 |  | -22 |  | 2.6 | 38.6 | 38.7 |
| C[n+]1c2c(c(Sc3ccc(Cl)cc3)c3ccccc31)Cc1ccccc1-2.O=S(=O)([O-])C(F)(F)F | 122 | 108 | 110 |  |  |  |  |  |  |  |  |  |  |  |  |  |  |
| C[n+]1c2ccccc2c(Cl)c2[nH]c3cccc(F)c3c21.[Cl-] | 6.4 | 143 | 457 |  |  |  |  |  |  |  |  |  |  |  |  |  |  |
| C[n+]1c2c(c(Cl)c3ccccc31)Cc1ccccc1-2.O=S(=O)([O-])C(F)(F)F | 297 | 125 | 119 |  |  |  |  |  |  |  |  |  |  |  |  |  |  |
| C[n+]1c2ccccc2cc2[nH]c3cc(Cl)c(Br)cc3c21.[Cl-] | 0.1 | 104 | 127 | 44.6 | 2.8 | -33 | -18.9 | 45.5 |  |  |  |  |  |  |  |  |  |

— ChEMBL document CHEMBL1131580, “Antihyperglycemic activities of cryptolepine analogues: an ethnobotanical lead structure isolated from Cryptolepis sanguinolenta” (1998)
